# DNA FID counter – counter-screen for HCV NS3 helicase inhibitors: DNA intercalator displacement. DNA fluorescent intercalator displacement, fluorescence. inhibition, % at 7.9 µM. hit rate 0.17% among 290,000. AID 1845; in the data active = inhibition above about 37%;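 note: 0% = vehicle and 100% = reference compound; higher means more ethidium bromide displaced from hairpin DNA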
# HCV core dimer – HCV core protein dimerization inhibition. hit rate 0.33% among 300,000. TR-FRET GST/Flag-core106 dimerization, 1536-well. inhibition, % at 5 µM;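 active = inhibition above the mean of all tested compounds plus 3 SD, set per screening campaign, cut at about 45% in these data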
#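 System – GST-tagged and Flag-tagged HCV core protein residues 1-106 · Repeats – one well for each compound · Technique – TR-FRET 671 and 617 nm emission · Doses – one concentration, 5 µM, in 0.5% DMSO · Times – 4 h, 22.5 °C incubation · Also added – Eu donor and XL665 acceptor anti-tag antibodies · Measure – percent inhibition of core106 dimerization signal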
# eIF4H FP inh – inhibitors of RNA binding by human eIF4H | Q15056 | eIF4H fluorescence polarization binding assay | inhibition, % at 35 µM | hit rate 0.94% among 290,000 | AID 2012;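 note: calls also rest on retests at 20 µM and on dose response follow-up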
# PABP polyA inh – PABP-poly(A) binding inhibition; P11940; PABP-poly(A) RNA binding, fluorescence polarization; inhibition, % at 35 µM; hit rate 1% among 290,000;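 note: calls also rest on retests at 20 µM and on dose response follow-up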
# MLLE-PAM2 inh – blocks PAM2 peptide binding to the PABP1 MLLE domain. GST-MLLE / FITC-PAM2 fluorescence polarization. hit rate 0.36% among 360,000. inhibition, % at 20 µM. AID 588489; in the data active = inhibition above about 35%, passing the limit was not always enough;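 note: plate controls were DMSO wells with GST-MLLE for no effect and wells lacking GST-MLLE protein for full effect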
# NS3 helicase inh – HCV NS3 helicase inhibition; NS3 helicase DNA unwinding, Cy5 molecular beacon fluorescence; inhibition, % at 10.9 µM; hit rate 0.56% among 290,000;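 active = inhibition above the mean of all tested compounds plus 3 SD, set per campaign, cut at about 35% in these data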;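 note: 0% = DMSO wells and 100% = thioflavine S control wells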
#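 Test system: hepatitis C virus NS3 helicase domain fragment enzyme. Also added: annealed dual-labelled DNA beacon duplex, ATP-started. Timing: 60 min unwinding reaction at 25 °C after ATP addition. Technique: Cy5 fluorescence. Measure: % inhibition of unwinding.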
# * marks the source's active call; other numbers are inactive results; i = inactive; u = inconclusive; x = no result given; + = active, no number. In the library only some 2% were active in any assay of this set; here they are far more common. Unless noted, the rule behind the calls is not given here.
SMILES,DNA FID counter,HCV core dimer,eIF4H FP inh,PABP polyA inh,MLLE-PAM2 inh,NS3 helicase inh
Cc1cc(C)cc(C(=O)NCC(=O)OCC(=O)N2CCCC2)c1,x,x,x,x,-4,x
CC(OC(=O)/C=C/c1ccco1)C(=O)NC1CCCCC1C (stereo unspecified),x,x,x,x,-9,x
Cc1cnc(C(=O)NCc2ccc(Cl)cc2Cl)cn1,-7,-1,+,71*,-12,2
COCc1cc(Sc2ccc(Cl)cc2Cl)nc(-c2ccccc2)n1,2,-2,-4,1,12,-2
C=CCc1cc(Cl)ccc1OCCNCCN1CCOCC1,39*,-2,20,9,-7,-9
CNC(=S)SCCOc1ccc(C)cc1,3,6,-4,13,9,-7
N#CCCN(C(=O)CSc1ccc2c(c1)OCCO2)c1ccccc1,-12,1,9,-6,41*,-9
Cc1ccc(-c2noc(Cn3nc(C(=O)O)c4ccccc4c3=O)n2)cc1,-20,7,-6,4,0,-6
CC[n+]1ccccc1/C=C/Nc1ccccc1,5,-1,-2,51*,-110,0
CN(Cc1ccc(Cl)cc1)C(=O)COC(=O)CSc1ccc([N+](=O)[O-])cc1,x,x,x,x,40*,x
O=C(/C=C/c1cccc([N+](=O)[O-])c1)NC(=S)Nc1ccc(CN2CCOCC2)cc1,-2,6,-7,4,40*,5
CC1(C)CN(c2ccccc2)C(=O)[C@H]1CC(=O)Nc1ccccc1,x,x,x,x,18,x
O=C(Cc1ccccc1F)c1ccc(O)cc1O,-2,0,-12,4,-7,-3
Cc1cccc(NC(=O)CSc2nnc(-c3ccco3)c(-c3ccco3)n2)c1,-4,x,89,73*,28,10
Cc1cc(C)cc(OCC(=O)NNC(=O)CC(C)c2ccccc2)c1 (stereo unspecified),x,x,x,x,0,x
CCN(CCNCC(O)COCc1ccc(Cl)cc1)c1cccc(C)c1 (stereo unspecified),16,3,14*,67,1,-53
CCOC(=O)C1=C[C@@H](c2ccccc2)N(S(=O)(=O)c2ccc(C)cc2)[C@H]1c1ccc(OC)cc1,x,x,x,x,0,x
Cc1ccc(-n2c(N)c(C(N)=O)sc2=S)c(C)c1,2,-3,60*,16,35,-4
CC(=O)c1c(N2CCN(c3cccc(Cl)c3)CC2)nc(=S)n(-c2ccccc2)c1C,-18,-2,84*,99*,7,-9
COC(=O)C1=C(C)N(Cc2ccccc2)C(=NCc2cccc(Cl)c2)N[C@H]1c1cccc(F)c1,x,x,x,x,-11,x
CC(C)Oc1cccc(NC(=O)C2(C)CCCN2C(=O)C(C)C)c1 (stereo unspecified),x,x,x,x,6,x
COc1ccc(CNC(=O)CN(Cc2ccc(Cl)cc2)C(=O)c2csnn2)cc1,-26,2,-6,4,36*,-2
CC(C)c1ccc(C2C3CSCC=C3C(C#N)=C(N)C2(C#N)C#N)cc1 (stereo unspecified),-21,10,128*,120*,x,8
COc1ccc(-c2nc(-c3ccccc3)c(-c3cc([N+](=O)[O-])ccc3C)[nH]2)cc1O,4,4,-7,0,17,-17
CC(C)c1ccc(CNC(=O)C(=O)Nc2nccs2)cc1,-4,-8,3,15,2,2
SMILES,DNA FID counter,HCV core dimer,eIF4H FP inh,PABP polyA inh,MLLE-PAM2 inh,NS3 helicase inh
COc1ccc(C(=O)N/N=C/c2ccc(OC)c(COc3ccc(F)cc3)c2)cc1,-25,10,-1,-1,1,-9
CC(SC1=Nc2ccccc2C2CC=NN12)C(=O)NC1(C#N)CCCCC1 (stereo unspecified),x,-7,x,x,41*,x
CCc1ccccc1NC(=O)CN1CCN(C(=O)CCC(=O)N2CCC(c3ccccc3)=N2)CC1,x,x,x,x,0,x
CC(C)CSC1=NSC2=NC(=O)/C(=C\c3coc4ccccc4c3=O)C(=N)N12,-12,4,u,-7,i,33
O=C(CSc1ncn(-c2ccccc2)n1)Nc1nc2c(s1)CCCC2,-20,5,74*,31*,19,8
COc1cccc2c(=O)c3cccc(N)c3[nH]c12,1,23,94*,8.7*,7,0
COc1ccc(CCn2c(-c3ccco3)nc3nc4ccccc4nc32)cc1,-6,56*,67*,88*,-46,7
O=C(CN1C(=O)S/C(=C\c2ccccc2)C1=O)NCCCn1ccnc1,7,5,-2,1,43*,-5
CC1=C(C(=O)N(C)C)CC(CC(=O)NCc2cccs2)C(=O)N1CCCN1CCCC1=O (stereo unspecified),x,x,x,x,-7,x
Cc1ccc(N=Cc2cccc(O)c2O)c(C)c1,5,1,99*,31*,5,24
Nc1nc(-c2ccc(Cl)cc2)nn1C(=O)c1cccs1,0,-134,u,51*,2,-8
Cc1cc(C)n(-c2ncc3c(n2)N(CCO)CCOC3=O)n1,-10,1,-4,-5,16,14
Cn1cnc2ncnn2c1=S,x,x,x,x,17,x
Cn1cc(Br)c(C(=O)NC2CCCCCC2)n1,-7,x,80*,3,4,10
O=C(Cc1cccs1)Nc1nnc(-c2ccncc2)s1,-8,11,6,5,-5,-7
CNC(=O)C[C@H]1C(=O)N(c2ccccc2)C[C@@H]1C,x,x,x,x,-8,x
Cc1cc(SCNC(=O)c2ccccc2)nc(C(C)C)n1,0,2,-7,-6,41*,7
Cc1cc2cc(C(c3nnnn3Cc3ccco3)N3CCc4ccccc43)c(=O)[nH]c2cc1C (stereo unspecified),-22,29,26*,77*,-4,27
COC(=O)CCCC1=CC2=CC(=O)C(C)(OC(=O)c3cccs3)C(=O)C2=CN1CCCOC(C)C (stereo unspecified),x,2,61,29*,13,x
CCOCCCN1C(=O)C(=O)N(CC(=O)N2c3ccccc3NC(=O)CC2C)C1=O (stereo unspecified),x,x,x,x,-27,x
O=C(NCc1cccnc1)c1ccc2sc([C@H]3C[C@H](O)[C@@H](CO)O3)nc2c1,x,x,x,x,-10,x
Cc1cc(SCC(=O)c2ccccc2)nc(C)n1,-2,-1,0,-4,25,3
S=c1nc(Cc2ccc(Cl)cc2)[nH]c2ccccc12,-4,54*,4,-9,-23,-2

# Screening results (PubChem BioAssay)
